In ChEMBL document CHEMBL1148767, “Synthesis and biological evaluation of the mitochondrial complex 1 inhibitor 2-[4-(4-fluorobutyl)benzylsulfanyl]-3-methylchromene-4-one as a potential cardiac positron emission tomography tracer” (J Med Chem, 2007):
One block for each molecule: values may come before it.

Assays:
[1] = Inhibition of bovine mitochondrial MC1; design: species or system Bos taurus
How it was run: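 Submitochondrial particles were sonicated from bovine heart mitochondria, final 45 µg/mL. Medium was 50 mM K2HPO4 pH 7.4, 0.4 µM antimycin A and 2 mM KCN. Inhibitor preincubated 4 min at varying concentrations. Reaction started with 100 µM decyl ubiquinone and 50 µM NADH at 37 °C. NADH oxidation read at 340 nm for 120 s. IC50 is 50% inhibition, referenced to a concurrent rotenone standard.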

Heart [2] = test: Biodistribution in Sprague-Dawley rat heart at 15 uCi, iv after 120 mins; assay type: ADME, organism-based; conditions: in vivo, 2 h
How it was run: (§1)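 Male SD rats (300-400 g) anesthetized with sodium pentobarbital (50 mg/kg ip), left femoral vein cannulated. About 15 µCi of 18F tracer (specific activity 750-2000 Ci/mmol) in 0.3 mL 10% ethanol saline given iv. Sacrificed in CO2 at 30 or 120 min (n = 5 per time point). Tissues weighed, gamma-counted, decay-corrected, and expressed as %ID/g ± SD.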

Lung [3] = test: Biodistribution in Sprague-Dawley rat lung at 15 uCi, iv after 30 mins; assay type: ADME, organism-based; conditions: in vivo, 0.5 h; how it was run: as §1
Spleen [4] = test: Biodistribution in Sprague-Dawley rat spleen at 15 uCi, iv after 120 mins; assay type: ADME, organism-based; conditions: in vivo, 2 h; how it was run: as §1
Kidney [5] = test: Biodistribution in Sprague-Dawley rat kidney at 15 uCi, iv after 120 mins; assay type: ADME, organism-based; conditions: in vivo, 2 h; how it was run: as §1
Brain [6] = test: Biodistribution in Sprague-Dawley rat brain at 15 uCi, iv after 120 mins; assay type: ADME, organism-based; conditions: in vivo, 2 h; how it was run: as §1
Muscle tissue [7] = test: Biodistribution in Sprague-Dawley rat muscle at 15 uCi, iv after 120 mins; assay type: ADME, organism-based; conditions: in vivo, 2 h; how it was run: as §1
Lung [8] = test: Biodistribution in Sprague-Dawley rat lung at 15 uCi, iv after 120 mins; assay type: ADME, organism-based; conditions: in vivo, 2 h; how it was run: as §1
Heart [9] = test: Biodistribution in Sprague-Dawley rat heart at 15 uCi, iv after 30 mins; assay type: ADME, organism-based; conditions: in vivo, 0.5 h; how it was run: as §1
Kidney [10] = test: Biodistribution in Sprague-Dawley rat kidney at 15 uCi, iv after 30 mins; assay type: ADME, organism-based; conditions: in vivo, 0.5 h; how it was run: as §1
Blood [11] = test: Biodistribution in Sprague-Dawley rat blood at 15 uCi, iv after 30 mins; assay type: ADME, organism-based; conditions: in vivo, 0.5 h; how it was run: as §1
Brain [12] = test: Biodistribution in Sprague-Dawley rat brain at 15 uCi, iv after 30 mins; assay type: ADME, organism-based; conditions: in vivo, 0.5 h; how it was run: as §1
Liver [13] = test: Biodistribution in Sprague-Dawley rat liver at 15 uCi, iv after 120 mins; assay type: ADME, organism-based; conditions: in vivo, 2 h; how it was run: as §1
Femur [14] = test: Biodistribution in Sprague-Dawley rat femur at 15 uCi, iv after 30 mins; assay type: ADME, organism-based; conditions: in vivo, 0.5 h; how it was run: as §1
Liver [15] = test: Biodistribution in Sprague-Dawley rat liver at 15 uCi, iv after 30 mins; assay type: ADME, organism-based; conditions: in vivo, 0.5 h; how it was run: as §1
Femur [16] = test: Biodistribution in Sprague-Dawley rat femur at 15 uCi, iv after 120 mins; assay type: ADME, organism-based; conditions: in vivo, 2 h; how it was run: as §1
Blood [17] = test: Biodistribution in Sprague-Dawley rat blood at 15 uCi, iv after 120 mins; assay type: ADME, organism-based; conditions: in vivo, 2 h; how it was run: as §1
Muscle tissue [18] = test: Biodistribution in Sprague-Dawley rat muscle at 15 uCi, iv after 30 mins; assay type: ADME, organism-based; conditions: in vivo, 0.5 h; how it was run: as §1
Spleen [19] = test: Biodistribution in Sprague-Dawley rat spleen at 15 uCi, iv after 30 mins; assay type: ADME, organism-based; conditions: in vivo, 0.5 h; how it was run: as §1

SMILES: Cc1c(SCc2ccc(COCCF)cc2)oc2ccccc2c1=O
IC50 [1]: 15 nM

SMILES: Cc1c(SCc2ccc(C(C)(C)C)cc2)oc2ccccc2c1=O
IC50 [1]: 52 nM

SMILES: Cc1c(SCc2ccc(OCC(C)F)cc2)oc2ccccc2c1=O (stereo unspecified)
IC50 [1]: 16 nM

SMILES: CC(C)(C)c1ccc(CCOc2ncnc3ccccc23)cc1 [FENAZAQUIN]
IC50 [1]: 90 nM

SMILES: CC(C)(C)c1ccc(CSc2cnn(C(C)(C)C)c(=O)c2Cl)cc1 [PYRIDABEN]
IC50 [1]: 8 nM

SMILES: C=C(C)[C@H]1Cc2c(ccc3c2O[C@@H]2COc4cc(OC)c(OC)cc4[C@@H]2C3=O)O1 [ROTENONE]
IC50 [1]: 16 nM

Second part, the molecule after the results:

IC50 [1]: 60 nM
SMILES: CCCCc1ccc(COc2oc3ccccc3c(=O)c2C)cc1

IC50 [1]: 57 nM
SMILES: CCCCc1ccc(CNc2oc3ccccc3c(=O)c2C)cc1

IC50 [1]: 9 nM
SMILES: Cc1c(SCc2ccc(CCCCF)cc2)oc2ccccc2c1=O

IC50 [1]: 33 nM
SMILES: Cc1c(OCc2ccc(CCCCF)cc2)oc2ccccc2c1=O

IC50 [1]: 133 nM
SMILES: Cc1c(NCc2ccc(CCCCF)cc2)oc2ccccc2c1=O

IC50 [1]: 197 nM
SMILES: Cc1c(SCc2ccc(CCCCOCCF)cc2)oc2ccccc2c1=O

Drug uptake (Heart [2]): 1.52 % ID/g | Drug uptake (Lung [3]): 0.32 % ID/g | Drug uptake (Spleen [4]): 0.09 % ID/g | Drug uptake (Kidney [5]): 0.59 % ID/g | Drug uptake (Brain [6]): 0.17 % ID/g | Drug uptake (Muscle tissue [7]): 0.09 % ID/g | Drug uptake (Lung [8]): 0.12 % ID/g | Drug uptake (Heart [9]): 2.24 % ID/g | Drug uptake (Kidney [10]): 1.93 % ID/g | Drug uptake (Blood [11]): 0.11 % ID/g | Drug uptake (Brain [12]): 0.26 % ID/g | Drug uptake (Liver [13]): 0.6 % ID/g | Drug uptake (Femur [14]): 0.36 % ID/g | Drug uptake (Liver [15]): 2 % ID/g | Drug uptake (Femur [16]): 0.74 % ID/g | Drug uptake (Blood [17]): 0.06 % ID/g | Drug uptake (Muscle tissue [18]): 0.06 % ID/g | Drug uptake (Spleen [19]): 0.41 % ID/g
SMILES: Cc1c(SCc2ccc(CCCC[18F])cc2)oc2ccccc2c1=O

IC50 [1]: 52 nM
SMILES: CCCCc1ccc(CSc2oc3ccccc3c(=O)c2C)cc1
